Measurements from paper PMC4118675 (Chembiochem : a European journal of chemical biology, 2014).
Entries after “also recorded” stand apart in the source; their conditions may differ.

Legend:
[1] = test system: FGF signaling; experiment: FGF reporter activation in Tg; assay type: in vivo, zebrafish; conditions: for in vivo FGF hyperactivation activity (in words): Tg(dusp6:EGFP)pt6 embryos, SAR statement relative to 1
In short: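 Compound was added from 100X DMSO stocks (1% DMSO final). Time course was imaged hourly for 6 h; dose-response was read at 5 h. Embryos were anaesthetised with MS222 (40 μg/ml) and imaged at 4X (488/525 nm).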

[2] = target: T1, human c-Myc-DUSP6 (Homo sapiens, UniProt Q16828); experiment: Chemical complementation assay for DUSP6; assay type: cell-based
T1 sequence (Q16828 1-381): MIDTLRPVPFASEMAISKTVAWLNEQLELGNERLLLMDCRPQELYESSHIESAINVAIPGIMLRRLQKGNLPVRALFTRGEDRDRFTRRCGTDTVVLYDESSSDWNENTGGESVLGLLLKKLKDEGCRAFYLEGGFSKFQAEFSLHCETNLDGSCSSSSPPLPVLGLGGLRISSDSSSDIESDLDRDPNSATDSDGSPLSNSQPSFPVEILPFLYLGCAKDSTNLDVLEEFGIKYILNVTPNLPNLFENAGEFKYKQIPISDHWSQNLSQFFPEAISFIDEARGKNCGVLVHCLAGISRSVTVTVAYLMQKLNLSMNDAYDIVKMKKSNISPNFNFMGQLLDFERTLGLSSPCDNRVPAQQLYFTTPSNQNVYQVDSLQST
In short: (§1)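 Human c-Myc-tagged DUSP1 (in pcDNA3.1) or DUSP6 (in pSG5) transfected into HeLa cells, which were grown in DMEM with 10% FBS at 37 °C and 5% CO2. At 48 h, quadruplicate wells got a 15 min treatment with ten two-fold dilutions, then TPA (500 ng/ml) for 15 min. Cells were immunostained for pERK and c-Myc. IC50 came from a four-parameter logistic fit of KS values versus concentration.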

[3] = target: T2, human c-Myc-DUSP1 (Homo sapiens, UniProt P28562); experiment: Chemical complementation assay for DUSP1; assay type: cell-based
T2 sequence (P28562 1-367): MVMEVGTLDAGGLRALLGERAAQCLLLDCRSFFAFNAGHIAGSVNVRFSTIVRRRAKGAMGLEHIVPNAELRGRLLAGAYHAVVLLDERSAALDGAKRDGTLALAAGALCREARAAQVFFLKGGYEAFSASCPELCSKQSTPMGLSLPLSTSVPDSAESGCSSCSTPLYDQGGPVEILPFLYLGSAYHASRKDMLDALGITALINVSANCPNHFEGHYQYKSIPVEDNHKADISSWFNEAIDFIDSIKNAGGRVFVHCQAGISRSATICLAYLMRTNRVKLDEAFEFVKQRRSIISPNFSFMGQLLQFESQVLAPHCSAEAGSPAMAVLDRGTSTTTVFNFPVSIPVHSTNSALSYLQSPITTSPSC
In short: as §1

[4] = test system: zebrafish embryos; experiment: Hatching study in zebrafish embryos; assay type: in vivo; conditions: 6 hour exposure followed by washout; for embryos hatched (in words): exposure at their EC50 (1: 10 μM, 7: 5 μM)
[5] = test system: Recombinant His-tagged Dusp6; experiment: In vitro OMFP phosphatase assay, ERK2 induced activation of DUSP6; assay type: biochemical; conditions: 100 μM compound, with recombinant ERK2, OMFP substrate
In short: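 Recombinant His-tagged Dusp6 (250 ng), expressed in bacteria, was preincubated with 100 μM test compound. Recombinant ERK2 (210 ng) was added, then OMFP substrate (100 μM). Fluorescence (485/525 nm) was read every 10 min for 1 h at room temperature. Percent inhibition was taken at 10 min, within the linear range, from three independent experiments (mean ± SD). Vanadate was the positive control; one-way ANOVA with Tukey post hoc test.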

[6] = test system: DUSP; conditions: bacterially produced recombinant protein, no ERK; cited from earlier work
[7] = test system: EA.hy926 cells; experiment: Cytotoxicity in cultured EA.hy926 cells; assay type: cell-based; conditions: six hours, concentrations up to 50 μM
In short: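 EA.hy926 endothelial hybridoma cells were kept in DMEM with 10% FBS and 2 mM glutamine, plated at 10,000/well and allowed to attach overnight. They were exposed for 6 h to five-point 1/3 dilution gradients, with phenylarsine oxide as positive control. Live cells were stained with propidium iodide (1 μg/ml) and Hoechst 33342 (10 μg/ml), then imaged. Scored per field: nuclei count, nuclear condensation, % PI-positive cells.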

[8] = HeLa chemical complementation assay

SMILES	in vivo FGF hyperactivation activity (in words) [1]	suppression of ERK-stimulated activation of DUSP6 (in words) [5]	further results
O=C1C(=Cc2ccccc2)C(Nc2ccccc2)c2ccccc21 (stereo not shown) [Compound 4]	abolished activity	–	–
COc1ccc(/C=C2/C(=O)c3ccccc3C2N2CCOCC2)cc1 (stereo not shown) [Compound 24]	inactive; also recorded: abolished the activity	–	DUSP6 inhibition in mammalian cells (in words) [2, 8]: lacked antiphosphatase activity; DUSP1 inhibition in mammalian cells (in words) [3, 8]: lacked antiphosphatase activity
O=C1C(=Cc2ccc(Cl)cc2)C(NC2CCCCC2)c2ccccc21 (stereo not shown) [Compound 15]	did not substantially change activity compared to 1	–	–
O=C1/C(=C/c2ccccc2)C(N2CCOCC2)c2ccccc21 (stereo not shown) [Compound 7]	maximal activity	significantly suppressed activation of DUSP6	embryos hatched (in words) [4]: no embryos hatched
OC1C(=Cc2ccccc2)C(NC2CCCCC2)c2ccccc21 (stereo not shown) [Compound 31, 2-benzylidene-3-cyclohexylaminoindan-1-ol]	abolished activity	insignificant	–
O=C1/C(=C/c2ccccc2)C(NC2CCCCC2)c2ccccc21 (stereo not shown) [Compound 1, (E)-2-benzylidene-3-(cyclohexylamino)-2,3-dihydro-1H-inden-1-one]	–	significantly suppressed activation of DUSP6	time at which GFP expression reached a maximum ([1]; 20 μM, 24 hpf embryos, stable for an additional hour): 5 h; concentration of maximal FGF reporter activation ([1]; 5 hour time point, declined at higher concentrations): 20 µM; IC50 [2]: 13.3 ± 1.8 µM; IC50 [3]: 8 ± 0.6 µM; embryos hatched (in words) [4]: no embryos hatched; antiphosphatase activity in traditional biochemical assay (in words) [6]: lacked antiphosphatase activity
O=C1C(=Cc2ccc(Cl)c(Cl)c2)C(NC2CCCCC2)c2ccccc21 (stereo not shown) [Compound 16]	did not substantially change activity compared to 1	–	–
O=C1/C(=C/c2ccccc2)C(NC2CCCCC2)c2cc(Br)ccc21 (stereo not shown) [Compound 19]	tolerated	significantly suppressed activation of DUSP6	embryos hatched by 56 hpf ([4]; 20 μM (two times the EC50 for FGF activation)): 100%; cellular toxicity (in words) [7]: devoid of cellular toxicity
